The test system of assay [1] is Spinacia oleracea. The assay is described as follows: In vitro inhibition of basal rate of photosynthetic electron transport (Hill reaction) in active intact chloroplast thylakoid membrane of Spinacia oleracea (spinach) leaves assessed as light-driven ferricyanide reduction at 10 uM measured at 24 degC at 30 secs intervals for 10 min (reference value: 100 +/-3.1%). Further details: scale not given: the % may be the effect or the level left.

Assay [2] deals with Spinacia oleracea. Briefly: In vitro inhibition of basal rate of photosynthetic electron transport (Hill reaction) in active intact chloroplast thylakoid membrane of Spinacia oleracea (spinach) leaves assessed as light-driven ferricyanide reduction at 5 uM measured at 24 degC at 30 secs intervals for 10 min (reference value: 100 +/-3.1%). Further details: scale not given: the % may be the effect or the level left.

For assay [3], the system named is Auxenochlorella protothecoides. Briefly: In vivo inhibition of photosynthetic activity in intact Auxenochlorella protothecoides ATCC 30411 cells assessed as light-driven oxygen evolution rate at 100 uM measured at 24 degC every 15 sec upto 8 min by polarographic analysis in presence of 0.001% Triton X-100 (reference value: 100 +/-5.1%). It counts as functional. Set-up: scale not given: the % may be the effect or the level left.

Assay [4] concerns Auxenochlorella protothecoides. Briefly: In vivo inhibition of photosynthetic activity in intact Auxenochlorella protothecoides ATCC 30411 cells assessed as light-driven oxygen evolution rate at 10 uM measured at 24 degC every 15 sec upto 8 min by polarographic analysis in absence of detergent (reference value: 100 +/-5.9%). It counts as functional. Set-up: scale not given: the % may be the effect or the level left.

Assay [5] relates to Auxenochlorella protothecoides. Briefly: In vivo inhibition of photosynthetic activity in intact Auxenochlorella protothecoides ATCC 30411 cells assessed as light-driven oxygen evolution rate at 100 uM measured at 24 degC every 15 sec upto 8 min by polarographic analysis in absence of detergent (reference value: 100 +/-5.9%). Format: functional. Further details: scale not given: the % may be the effect or the level left.

The subject of assay [6] is Auxenochlorella protothecoides. Briefly: In vivo inhibition of photosynthetic activity in intact Auxenochlorella protothecoides ATCC 30411 cells assessed as light-driven oxygen evolution rate at 10 uM measured at 24 degC every 15 sec upto 8 min by polarographic analysis in presence of 0.001% Triton X-100 (reference value: 100 +/-5.1%). It counts as functional. Set-up: scale not given: the % may be the effect or the level left.

Assay [7] relates to Spinacia oleracea. Briefly: In vitro inhibition of phosphorylating electron transport in active intact chloroplast thylakoid membrane of Spinacia oleracea (spinach) leaves assessed as light-driven ferricyanide reduction at 10 uM measured at 24 degC at 30 secs intervals for 10 min (reference value: 100 +/-3.8%). Further details: scale not given: the % may be the effect or the level left.

The test system of assay [8] is Spinacia oleracea. The assay is described as follows: In vitro inhibition of basal rate of photosynthetic electron transport (Hill reaction) in active intact chloroplast thylakoid membrane of Spinacia oleracea (spinach) leaves assessed as inhibition of light-driven ferricyanide reduction at 10 uM measured at 24 degC at 30 secs intervals for 10 min in presence of 0.25 to 1 mM uncoupler, NH4Cl. The gist of the method:
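A fixed compound concentration was tested in the spinach thylakoid ferricyanide-reduction assay at increasing NH4Cl (uncoupler) levels. Activity is expressed as % of untreated samples containing the same amount of uncoupler, mean ± SE over at least six replications from two independent experiments.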

For assay [9], the system named is Spinacia oleracea. Briefly: In vitro inhibition of uncoupled electron transport in active intact chloroplast thylakoid membrane of Spinacia oleracea (spinach) leaves assessed as light-driven ferricyanide reduction at 10 uM measured at 24 degC at 30 secs intervals for 10 min (reference value: 100 +/-4.1%). Set-up: scale not given: the % may be the effect or the level left.

In assay [10] the test system is Spinacia oleracea. The assay is described as follows: In vitro inhibition of basal rate of photosynthetic electron transport (Hill reaction) in active intact chloroplast thylakoid membrane of Spinacia oleracea (spinach) leaves assessed as inhibition of light-driven ferricyanide reduction at >10 uM measured at 24 degC at 30 secs intervals for 10 min.

The source made the active and inactive calls. The rule behind the calls is not given here.

On to `O=C1OC(=Cc2ccc(Cl)cc2)C=C1Cc1ccc(Br)cc1`, for which the Activity with Spinacia oleracea [1] came to 89.4%; with Spinacia oleracea [2], 94.1%.
As to `CN(C)C(=O)Nc1ccc(Cl)c(Cl)c1` [DCMU], the Activity in assay [3] amounted to 20.7%; in [4], 49.9%; in assay [5] it was 38.5%; with Spinacia oleracea [1], 4.9%; in the assay with Spinacia oleracea [2], 6.8%; in assay [6] it was 32.2%.
As to `CN(C)c1ccc(C=C2C=C(Cc3ccc(Br)cc3)C(=O)O2)c(Cl)c1`, the Activity in the assay with Spinacia oleracea [1] is 91%; in the assay on Spinacia oleracea [2] it was 94.7%.
The matching figures for `N#Cc1ccc(C=C2C=C(Cc3ccc(Br)cc3)C(=O)O2)cc1`: 101% and 100%.
The like results for `Cc1cccc(/C=C2\C=C(Cc3ccc(Br)cc3)C(=O)O2)c1` were, in that order, 69.7% and 72.8%.
For the compound `O=C1OC(=Cc2ccccc2)C=C1Cc1ccc(Br)cc1`, the Activity was determined as 74.2% in assay [3]; 82.6% in [5]; 47.9% in the assay with Spinacia oleracea [7]; 42.9% in the assay on Spinacia oleracea [1]; 95.6% in the assay with Spinacia oleracea [9]; 54.1% with Spinacia oleracea [2]. Also, the inhibition entry in the assay on Spinacia oleracea [8] and with Spinacia oleracea [10] was “inactive” each time.
For the compound `COc1ccc(OC)c(/C=C2\C=C(Cc3ccc(Br)cc3)C(=O)O2)c1`, the Activity turned out to be 71% in the assay on Spinacia oleracea [1] and 94.1% in the assay on Spinacia oleracea [2].
The matching figures for `O=C1O/C(=C\c2ccc3c(c2)OCO3)C=C1Cc1ccc(Br)cc1`: 91% and 91.1%.
As for `O=C1OC(=Cc2ccc(Br)cc2)C=C1Cc1ccc(Br)cc1`, the results for the Activity in the assay with Spinacia oleracea [1] and in the assay with Spinacia oleracea [2] were 92% and 95.4%, respectively.
As to `O=C1OC(=Cc2ccc(C(F)(F)F)cc2)C=C1Cc1ccc(Br)cc1`, the Activity in [3] was determined as 89.5%; in [5], 94.5%; in the assay with Spinacia oleracea [7], 52.1%; in the assay with Spinacia oleracea [1], 48.8%; in the assay on Spinacia oleracea [9] it was 79.8%; with Spinacia oleracea [2] it was 71.7%. Further, in the assay on Spinacia oleracea [10], the inhibition result is “inactive”.
On to `O=C1OC(=Cc2cccc([N+](=O)[O-])c2)C=C1Cc1ccc(Br)cc1`, for which the Activity came out at 66.9% with Spinacia oleracea [1] and 72.6% in the assay on Spinacia oleracea [2].
The like results for `COc1cc(OC)c(/C=C2\C=C(Cc3ccc(Br)cc3)C(=O)O2)c(OC)c1` were, in that order, 79.9% and 84.2%.
The matching figures for `O=C1OC(=Cc2ccc(F)cc2)C=C1Cc1ccc(Br)cc1`: 68.5% and 74%.

The record behind these values is ChEMBL document CHEMBL3046488, “Synthesis of 3-(4-Bromobenzyl)-5-(aryl methylene)-5H-furan-2-ones and their activity as inhibitors of the photosynthetic electron transport chain” (2007).
